Source: ChEMBL document CHEMBL3045285, “Synthesis and insecticidal activities of novel anthranilic diamides containing modified N-pyridylpyrazoles” (2010)

Key:
Type in all cases: functional
Mythimna separata [1] = assay: Insecticidal activity against fourth-instar larval stage of Mythimna separata (Oriental armyworm) in compound pretreated Zea mays L. Tangyu 10 leaves assessed as mortality at 100 mg/l at 25 +/-1 degC after 2 days
Outline: (§1)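 Greenhouse-reared fourth-instar oriental armyworm larvae. Corn (Tangyu 10) leaves laid on moist filter paper in Petri dishes, sprayed with test solution (200 mg/L solution diluted in distilled water), then air-dried. Ten larvae per dish. Held at 25 ± 1 °C; mortality scored dead/alive 2 days post-treatment. Triplicate treatments, Abbott-corrected, 0–100 scale.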

Mythimna separata [2] = assay: Insecticidal activity against fourth-instar larval stage of Mythimna separata (Oriental armyworm) in compound pretreated Zea mays L. Tangyu 10 leaves assessed as mortality at 200 mg/l at 25 +/-1 degC after 2 days; outline: as §1
Mythimna separata [3] = assay: Insecticidal activity against fourth-instar larval stage of Mythimna separata (Oriental armyworm) in compound pretreated Zea mays L. Tangyu 10 leaves assessed as mortality at 20 mg/l at 25 +/-1 degC after 2 days; outline: as §1
Mythimna separata [4] = assay: Insecticidal activity against fourth-instar larval stage of Mythimna separata (Oriental armyworm) in compound pretreated Zea mays L. Tangyu 10 leaves assessed as mortality at 50 mg/l at 25 +/-1 degC after 2 days; outline: as §1

## CNC(=O)c1cc(Cl)cc(C)c1NC(=O)c1cc(CNS(C)(=O)=O)nn1-c1ncccc1Cl
Mythimna separata [1]
  mortality at 100 µg/mL: 60%
Mythimna separata [2]
  mortality at 200 µg/mL: 100%

## CNC(=O)c1cc(Cl)cc(C)c1NC(=O)c1cc(CNC(=O)c2ccccc2)nn1-c1ncccc1Cl
Mythimna separata [2]
  mortality at 200 µg/mL: 20%

## CNC(=O)c1cc(Cl)cc(C)c1NC(=O)c1cc(CNC(C)=O)nn1-c1ncccc1Cl
Mythimna separata [1]
  mortality at 100 µg/mL: 100%
Mythimna separata [3]
  mortality at 20 µg/mL: 0%
Mythimna separata [4]
  mortality at 50 µg/mL: 100%
Mythimna separata [2]
  mortality at 200 µg/mL: 100%

## CNC(=O)c1cc(Cl)cc(C)c1NC(=O)c1cc(CN)nn1-c1ncccc1Cl
Mythimna separata [2]
  mortality at 200 µg/mL: 20%

## CNC(=O)c1cc(Cl)cc(C)c1NC(=O)c1cc(C=O)nn1-c1ncccc1Cl
Mythimna separata [1]
  mortality at 100 µg/mL: 40%
Mythimna separata [2]
  mortality at 200 µg/mL: 100%

## CNC(=O)c1cc(Cl)cc(C)c1NC(=O)c1cc(CO)nn1-c1ncccc1Cl
Mythimna separata [1]
  mortality at 100 µg/mL: 100%
Mythimna separata [3]
  mortality at 20 µg/mL: 60%
Mythimna separata [4]
  mortality at 50 µg/mL: 100%
Mythimna separata [2]
  mortality at 200 µg/mL: 100%

## CNC(=O)c1cc(Cl)cc(C)c1NC(=O)c1cc(COC(=O)c2ccccc2)nn1-c1ncccc1Cl
Mythimna separata [1]
  mortality at 100 µg/mL: 100%
Mythimna separata [3]
  mortality at 20 µg/mL: 40%
Mythimna separata [4]
  mortality at 50 µg/mL: 100%
Mythimna separata [2]
  mortality at 200 µg/mL: 100%

## CNC(=O)c1cc(Cl)cc(C)c1NC(=O)c1cc(COC(=O)COC(C)=O)nn1-c1ncccc1Cl
Mythimna separata [1]
  mortality at 100 µg/mL: 100%
Mythimna separata [3]
  mortality at 20 µg/mL: 40%
Mythimna separata [4]
  mortality at 50 µg/mL: 100%
Mythimna separata [2]
  mortality at 200 µg/mL: 100%

## CNC(=O)c1cc(Cl)cc(C)c1NC(=O)c1cc(COC(=O)CCCCl)nn1-c1ncccc1Cl
Mythimna separata [1]
  mortality at 100 µg/mL: 100%
Mythimna separata [3]
  mortality at 20 µg/mL: 60%
Mythimna separata [4]
  mortality at 50 µg/mL: 100%
Mythimna separata [2]
  mortality at 200 µg/mL: 100%

## CNC(=O)c1cc(Cl)cc(C)c1NC(=O)c1cc(COC(=O)C(F)(F)F)nn1-c1ncccc1Cl
Mythimna separata [1]
  mortality at 100 µg/mL: 100%
Mythimna separata [3]
  mortality at 20 µg/mL: 20%
Mythimna separata [4]
  mortality at 50 µg/mL: 100%
Mythimna separata [2]
  mortality at 200 µg/mL: 100%

## CNC(=O)c1cc(Cl)cc(C)c1NC(=O)c1cc(COS(=O)(=O)c2ccc(C)cc2)nn1-c1ncccc1Cl
Mythimna separata [1]
  mortality at 100 µg/mL: 100%
Mythimna separata [3]
  mortality at 20 µg/mL: 80%
Mythimna separata [4]
  mortality at 50 µg/mL: 100%
Mythimna separata [2]
  mortality at 200 µg/mL: 100%

## CNC(=O)c1cc(Cl)cc(C)c1NC(=O)c1cc(COS(C)(=O)=O)nn1-c1ncccc1Cl
Mythimna separata [1]
  mortality at 100 µg/mL: 100%
Mythimna separata [3]
  mortality at 20 µg/mL: 40%
Mythimna separata [4]
  mortality at 50 µg/mL: 100%
Mythimna separata [2]
  mortality at 200 µg/mL: 100%

## CCCNC(=O)c1cccc(C)c1NC(=O)c1cc(COC(C)=O)nn1-c1ncccc1Cl
Mythimna separata [1]
  mortality at 100 µg/mL: 100%
Mythimna separata [3]
  mortality at 20 µg/mL: 40%
Mythimna separata [4]
  mortality at 50 µg/mL: 100%
Mythimna separata [2]
  mortality at 200 µg/mL: 100%

## CC(=O)OCc1cc(C(=O)Nc2c(C)cccc2C(=O)NC2CC2)n(-c2ncccc2Cl)n1
Mythimna separata [1]
  mortality at 100 µg/mL: 100%
Mythimna separata [3]
  mortality at 20 µg/mL: 40%
Mythimna separata [4]
  mortality at 50 µg/mL: 100%
Mythimna separata [2]
  mortality at 200 µg/mL: 100%

## CNC(=O)c1cccc(C)c1NC(=O)c1cc(COC(C)=O)nn1-c1ncccc1Cl
Mythimna separata [1]
  mortality at 100 µg/mL: 60%
Mythimna separata [2]
  mortality at 200 µg/mL: 100%

## CC(=O)OCc1cc(C(=O)Nc2c(C)cc(Cl)cc2C(=O)NCc2ccccc2)n(-c2ncccc2Cl)n1
Mythimna separata [1]
  mortality at 100 µg/mL: 100%
Mythimna separata [3]
  mortality at 20 µg/mL: 40%
Mythimna separata [4]
  mortality at 50 µg/mL: 100%
Mythimna separata [2]
  mortality at 200 µg/mL: 100%

## CONC(=O)c1cc(Cl)cc(C)c1NC(=O)c1cc(COC(C)=O)nn1-c1ncccc1Cl
Mythimna separata [1]
  mortality at 100 µg/mL: 0%
Mythimna separata [2]
  mortality at 200 µg/mL: 100%

## CCCCNC(=O)c1cc(C(=O)Nc2c(C)cc(Cl)cc2C(=O)NC)n(-c2ncccc2Cl)n1
Mythimna separata [1]
  mortality at 100 µg/mL: 100%
Mythimna separata [3]
  mortality at 20 µg/mL: 20%
Mythimna separata [4]
  mortality at 50 µg/mL: 100%
Mythimna separata [2]
  mortality at 200 µg/mL: 100%

## CNC(=O)c1cc(Cl)cc(C)c1NC(=O)c1cc(C(=O)NC2CCCCC2)nn1-c1ncccc1Cl
Mythimna separata [2]
  mortality at 200 µg/mL: 0%

## CNC(=O)c1cc(Cl)cc(C)c1NC(=O)c1cc(C(=O)Nc2ccccc2)nn1-c1ncccc1Cl
Mythimna separata [1]
  mortality at 100 µg/mL: 100%
Mythimna separata [3]
  mortality at 20 µg/mL: 0%
Mythimna separata [4]
  mortality at 50 µg/mL: 100%
Mythimna separata [2]
  mortality at 200 µg/mL: 100%

## CNC(=O)c1cc(Cl)cc(C)c1NC(=O)c1cc(C(=O)NC(C)(C)C)nn1-c1ncccc1Cl
Mythimna separata [1]
  mortality at 100 µg/mL: 100%
Mythimna separata [3]
  mortality at 20 µg/mL: 40%
Mythimna separata [4]
  mortality at 50 µg/mL: 100%
Mythimna separata [2]
  mortality at 200 µg/mL: 100%

## CNC(=O)c1cc(Cl)cc(C)c1NC(=O)c1cc(C(=O)NC(C)C)nn1-c1ncccc1Cl
Mythimna separata [1]
  mortality at 100 µg/mL: 100%
Mythimna separata [3]
  mortality at 20 µg/mL: 60%
Mythimna separata [4]
  mortality at 50 µg/mL: 100%
Mythimna separata [2]
  mortality at 200 µg/mL: 100%

## CNC(=O)c1cc(Cl)cc(C)c1NC(=O)c1cc(C(=O)NCc2ccccc2)nn1-c1ncccc1Cl
Mythimna separata [1]
  mortality at 100 µg/mL: 100%
Mythimna separata [3]
  mortality at 20 µg/mL: 20%
Mythimna separata [4]
  mortality at 50 µg/mL: 100%
Mythimna separata [2]
  mortality at 200 µg/mL: 100%

## CCCCNC(=O)c1cc(Cl)cc(C)c1NC(=O)c1cc(C(=O)NC)nn1-c1ncccc1Cl
Mythimna separata [1]
  mortality at 100 µg/mL: 20%
Mythimna separata [2]
  mortality at 200 µg/mL: 100%

## CNC(=O)c1cc(C(=O)Nc2c(C)cc(Cl)cc2C(=O)NCc2ccccc2)n(-c2ncccc2Cl)n1
Mythimna separata [1]
  mortality at 100 µg/mL: 60%
Mythimna separata [2]
  mortality at 200 µg/mL: 100%

## CNC(=O)c1cc(C(=O)Nc2c(C)cc(Cl)cc2C(=O)NOC)n(-c2ncccc2Cl)n1
Mythimna separata [2]
  mortality at 200 µg/mL: 0%

## CNC(=O)c1cc(C(=O)Nc2c(C)cc(Cl)cc2C(=O)NC(C)C)n(-c2ncccc2Cl)n1
Mythimna separata [1]
  mortality at 100 µg/mL: 60%
Mythimna separata [2]
  mortality at 200 µg/mL: 100%

## CNC(=O)c1cc(C(=O)Nc2c(C)cc(Cl)cc2C(=O)NC)n(-c2ncccc2Cl)n1
Mythimna separata [1]
  mortality at 100 µg/mL: 60%
Mythimna separata [2]
  mortality at 200 µg/mL: 100%

## CNC(=O)c1cc(Cl)cc(C)c1NC(=O)c1cc(C(=O)OC2CCCCC2)nn1-c1ncccc1Cl
Mythimna separata [1]
  mortality at 100 µg/mL: 40%
Mythimna separata [2]
  mortality at 200 µg/mL: 100%

## CNC(=O)c1cc(Cl)cc(C)c1NC(=O)c1cc(C(=O)OCc2ccccc2)nn1-c1ncccc1Cl
Mythimna separata [1]
  mortality at 100 µg/mL: 40%
Mythimna separata [2]
  mortality at 200 µg/mL: 100%

## CNC(=O)c1cc(Cl)cc(C)c1NC(=O)c1cc(C(=O)OC(C)C)nn1-c1ncccc1Cl
Mythimna separata [2]
  mortality at 200 µg/mL: 80%

## CCOC(=O)c1cc(C(=O)Nc2c(C)cc(Cl)cc2C(=O)NCc2ccccc2)n(-c2ncccc2Cl)n1
Mythimna separata [2]
  mortality at 200 µg/mL: 20%

## CCOC(=O)c1cc(C(=O)Nc2c(C)cccc2C(=O)NC(C)C)n(-c2ncccc2Cl)n1
Mythimna separata [1]
  mortality at 100 µg/mL: 100%
Mythimna separata [4]
  mortality at 50 µg/mL: 60%
Mythimna separata [2]
  mortality at 200 µg/mL: 100%

## CCCNC(=O)c1cccc(C)c1NC(=O)c1cc(C(=O)OCC)nn1-c1ncccc1Cl
Mythimna separata [1]
  mortality at 100 µg/mL: 100%
Mythimna separata [4]
  mortality at 50 µg/mL: 60%
Mythimna separata [2]
  mortality at 200 µg/mL: 100%

## CCCCOC(=O)c1cc(C(=O)Nc2c(C)cc(Cl)cc2C(=O)NC)n(-c2ncccc2Cl)n1
Mythimna separata [2]
  mortality at 200 µg/mL: 80%

## CCOC(=O)c1cc(C(=O)Nc2c(C)cc(Cl)cc2C(=O)NC(C)C)n(-c2ncccc2Cl)n1
Mythimna separata [2]
  mortality at 200 µg/mL: 70%

## CCOC(=O)c1cc(C(=O)Nc2c(C)cc(Cl)cc2C(=O)NC(C)(C)C)n(-c2ncccc2Cl)n1
Mythimna separata [1]
  mortality at 100 µg/mL: 100%
Mythimna separata [4]
  mortality at 50 µg/mL: 70%
Mythimna separata [2]
  mortality at 200 µg/mL: 100%

## CCOC(=O)c1cc(C(=O)Nc2c(C)cc(Cl)cc2C(=O)NC2CC2)n(-c2ncccc2Cl)n1
Mythimna separata [1]
  mortality at 100 µg/mL: 100%
Mythimna separata [4]
  mortality at 50 µg/mL: 80%
Mythimna separata [2]
  mortality at 200 µg/mL: 100%

## CCOC(=O)c1cc(C(=O)Nc2c(C)cc(Cl)cc2C(=O)NOC)n(-c2ncccc2Cl)n1
Mythimna separata [2]
  mortality at 200 µg/mL: 50%

## CCOC(=O)c1cc(C(=O)Nc2c(C)cc(Cl)cc2C(=O)NC)n(-c2ncccc2Cl)n1
Mythimna separata [2]
  mortality at 200 µg/mL: 80%
